{
  "source": "ChEMBL document CHEMBL2021869",
  "about": "“Pharmacological evaluation of a novel cyclic phosphatidic acid derivative 3-S-cyclic phosphatidic acid (3-S-cPA)” (Bioorg Med Chem, 2012)",
  "key": {"[1]": {"molecular_target": "Autotaxin (Bos taurus) (UniProt A1A4K5)", "assay": "Inhibition of ATX in fetal bovine serum using FS-3 as substrate at 0.1 to 10 uM after 2 hrs by fluorescence assay", "how_it_was_run": "(§1)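 ATX source: fetal bovine serum, mixed with compound in 0.1% BSA and 1 µM FS-3 in Tris-HCl pH 8.0 buffer (1 mM CaCl2, 1 mM MgCl2, 5 mM KCl, 140 mM NaCl). Fluorescence (485/530 nm) read before and after 2 h at 37 °C; pre-incubation value subtracted, normalized to vehicle as percent inhibition; triplicate wells, mean ± S.E.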"}, "[2]": {"molecular_target": "Autotaxin (Homo sapiens) (UniProt Q13822)", "assay": "Inhibition of ATX-mediated human MDA-MB-231 cell migration at 10 uM after 8 hrs by Cyto Fluor spectrophotometry relative to lysophosphatidyl choline", "how_it_was_run": "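Calcein-AM-stained MDA-MB-231 cells (4 × 10^5 cells/mL in DMEM with 0.1% fatty-acid-free BSA) placed in upper wells over 8-µm pore membranes; lower wells held 200 µM LPC plus 10 µM compound. Incubated 8 h at 37 °C; non-migrated cells wiped off, migrated-cell fluorescence read at 485/530 nm. Percent of LPC-only control; triplicate wells, ≥3 independent experiments.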"}, "[3]": {"system": "Rattus norvegicus", "assay": "Antinociceptive activity in Wistar rat assessed as somato-somatic C-reflex at 0.2 mg/kg, iv by electromyogram analysis relative to control", "format": "functional", "how_it_was_run": "(§2)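 Anesthetised adult male Wistar rats (310–370 g; pentobarbital 50 mg/kg ip); jugular vein catheter for iv dosing at 0.2 mg/kg, blood pressure and heart rate monitored, end-tidal CO2 kept near 3.0%. Reflex EMG evoked by single shocks, averaged over ~50 trials at 3-s intervals; response area expressed as percent of control size 0–15 min before injection; mean ± S.E.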"}, "[4]": {"organism": "Rattus norvegicus", "assay": "Ratio of natural cPA effective dose to compound effective dose for antinociceptive activity in Wistar rat assessed as reduction in somato-somatic C-reflex", "format": "functional"}, "[5]": {"molecular_target": "Autotaxin (Bos taurus) (UniProt A1A4K5)", "assay": "Inhibition of ATX in fetal bovine serum using FS-3 as substrate at 10 uM after 2 hrs by fluorescence assay", "how_it_was_run": "as §1"}, "[6]": {"assay": "Lipophilicity, Log P of the compound", "format": "physicochemical", "settings": "octanol/water"}, "[7]": {"system": "Rattus norvegicus", "assay": "Antinociceptive activity in Wistar rat assessed as reduction in A-reflex at 0.2 mg/kg, iv by electromyogram analysis relative to control", "format": "functional, organism-based", "parameters": "dose 0.2 mg/kg", "how_it_was_run": "as §2"}, "[8]": {"system": "Rattus norvegicus", "assay": "(§3) Neuroprotective effect against transient cerebral ischemia-induced delayed neuronal death in Wistar rat hippocampal CA1 region assessed as reduction in pyknosis and shrinkage of cells at 180 ug/kg/5 days dosed through mini-osmotic pump measured after 5 days of occlusion for 8 mins by hematoxylin/eosin based staining relative to control", "format": "functional, organism-based", "how_it_was_run": "(§4)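 Male Wistar rats under halothane; compound (180 µg·kg−1·5 days−1) or 0.2% fatty-acid-free BSA vehicle given by subcutaneous pump implanted 35–60 min before ischemia. Vertebral arteries ligated, both carotids occluded 8 min at ~37.5 °C. On day 5, formalin perfusion and paraffin sections (6 µm) of hippocampal CA1 stained with HE or anti-GFAP.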"}, "[9]": {"system": "Rattus norvegicus", "assay": "Antinociceptive activity in Wistar rat assessed as reduction in somato-somatic C-reflex at 0.2 mg/kg, iv by electromyogram analysis relative to control", "format": "functional, organism-based", "parameters": "dose 0.2 mg/kg", "how_it_was_run": "as §2"}, "[10]": {"system": "Rattus norvegicus", "assay": "as §3, with “decrease” for “reduction”, “GFAP accumulation” for “pyknosis and shrinkage of cells”, “immunohistochemical” for “hematoxylin/eosin based”", "format": "functional, organism-based", "how_it_was_run": "as §4"}},
  "note": "Calls of active or inactive are those of the source. No cut-off for these calls is given here.",
  "data": [
    {"smiles": "CCCCCC/C=C\\CCCCCCCC(=O)OC[C@H]1CSP(=O)(O)O1", "values": [
      {"measurement": "inhibition", "setting": "[1]", "value": "Active"}
    ]},
    {"smiles": "CCCCCCCCCCCCCCCC(=O)OCC1CSP(=O)(O)O1", "note": "(racemic)", "values": [
      {"measurement": "inhibition", "setting": "[2]", "value": "> 40", "unit": "%"}
    ]},
    {"smiles": "CCCCCCCC/C=C\\CCCCCCCC(=O)OCC1CSP(=O)(O)O1", "note": "(racemic)", "values": [
      {"measurement": "inhibition", "setting": "[2]", "value": "> 40", "unit": "%"}
    ]},
    {"smiles": "CCCCCC/C=C\\CCCCCCCC(=O)OCC1COP(=O)([O-])C1.[Na+]", "note": "(racemic)", "values": [
      {"measurement": "Activity", "setting": "[3]", "value": 83, "unit": "%"},
      {"measurement": "inhibition", "setting": "[1]", "value": "Active"},
      {"measurement": "fold change (FC)", "setting": "[4]", "value": 10}
    ]},
    {"smiles": "CCCCCC/C=C\\CCCCCCCC(=O)OC[C@@H]1CSP(=O)(O)O1", "values": [
      {"measurement": "inhibition", "setting": "[5]", "value": 40, "unit": "%"}
    ]},
    {"smiles": "CCCCCCCCCCCCCCCCCC(=O)OCC1CSP(=O)(O)O1", "note": "(racemic)", "values": [
      {"measurement": "inhibition", "setting": "[2]", "value": "> 40", "unit": "%"}
    ]},
    {"smiles": "CCCCCC/C=C\\CCCCCCCC(=O)OCC1CSP(=O)(O)O1.CCN(CC)CC", "note": "(racemic)", "values": [
      {"measurement": "logP", "setting": "[6]", "value": 5.96},
      {"measurement": "Activity", "setting": "[7]", "value": "inactive"},
      {"measurement": "Activity", "setting": "[3]", "value": 87, "unit": "%"},
      {"measurement": "inhibition", "setting": "[2]", "value": "> 40", "unit": "%"},
      {"measurement": "Activity", "setting": "[8]", "value": "Active"},
      {"measurement": "Activity", "setting": "[9]", "value": "Active"},
      {"measurement": "Activity", "setting": "[10]", "value": "Active"}
    ]}
  ]
}
